Assay results of several laboratories.
Each line is one published result; the experiments were not run side by side.
Read-out: cell growth or viability

SMILES | cell line | method | tested at | time | quantity | value
O=C(Cc1ccc2ccccc2c1)N[C@@H](Cc1ccccc1)C(=O)N[C@H](Cc1ccccc1)C(=O)N[C@H](Cc1ccc(OP(=O)(O)O)cc1)C(=O)O | HeLa | MTT | – | 48 h | IC50 | 500000 nM
C[C@H]1CN(c2ccncc2NC(=O)c2ccc(F)c(-c3c(F)cccc3F)n2)C[C@@H](N)[C@@H]1O | KMS-11 | thymidine uptake | – | – | GI50 | 123 nM
C[S@@+]([O-])CCCCN=C=S | Hepa-1c1c7 | crystal violet | – | 48 h | IC50 | 16700 nM
CN[C@@H]1C[C@H]2O[C@@](C)([C@@H]1OC)n1c3ccccc3c3c4c(c5c6ccccc6n2c5c31)C(=O)NC4 | U2OS | – | – | – | GI50 | 26 nM
CC1(C)C=Cc2cc(/C=C/C(=O)N3CCN(c4ccc(O)cc4)CC3)ccc2O1 | rat Primary cortical neuron | MTT | 1 µM | 12 h | viability | 98%
C[C@H]1CCC/C=C/[C@@H]2C[C@H](O)C[C@H]2[C@H](O)/C=C/C(=O)O1 | HeLa | ATP luminescence | – | – | EC50 | 40 nM
CC1(C)C=Cc2cc(/C=C/C(=O)Oc3ccccc3)ccc2O1 | rat Primary cortical neuron | MTT | 1 µM | 12 h | viability | 81%
CCC1(OC(=O)C(C)c2ccc3cc(OC)ccc3c2)C(=O)OCc2c1cc1n(c2=O)Cc2cc3cc4c(cc3nc2-1)OCO4 (stereo not shown) | HeLa | MTT | – | – | IC50 | 2180 nM
COc1ccc(NC(=O)CC(Nc2ccc(OC)cc2)c2ccc3c(c2)C=CC(C)(C)O3)cc1 (stereo not shown) | rat Primary cortical neuron | MTT | 1 µM | 12 h | viability | > 80%
COc1cc2c3c(n(CCCNCCO)c(=O)c2cc1OC)-c1cc2c(cc1C3=O)OCO2 | UACC-62 | SRB | – | – | GI50 | 30 nM
